PMI activator: activators of human phosphomannose isomerase. P34949. purified human PMI, coupled resazurin fluorescence, 20 min; hits give high values; 1 = vehicle control, 0 substrate-free wells. activation factor at 20 µM. 0.005% of 190,000 active. AID 1214;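 active = activation factor of 2 or more at 20 µM, relative to plate controls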
Target sequence (P34949 whole entry, looked up): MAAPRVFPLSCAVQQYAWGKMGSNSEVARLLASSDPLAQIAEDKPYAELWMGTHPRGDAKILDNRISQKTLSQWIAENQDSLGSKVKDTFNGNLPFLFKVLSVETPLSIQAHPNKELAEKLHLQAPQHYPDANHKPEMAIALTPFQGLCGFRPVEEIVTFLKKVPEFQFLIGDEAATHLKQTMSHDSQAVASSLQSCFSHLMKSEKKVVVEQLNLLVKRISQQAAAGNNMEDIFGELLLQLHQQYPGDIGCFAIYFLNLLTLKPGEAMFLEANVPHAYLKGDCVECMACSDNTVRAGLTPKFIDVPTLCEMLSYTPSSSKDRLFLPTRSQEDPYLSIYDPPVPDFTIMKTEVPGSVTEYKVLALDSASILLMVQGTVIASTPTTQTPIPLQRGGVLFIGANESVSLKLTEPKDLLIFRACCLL
PMI act satM6P: PMI (human) activation, high substrate | activation factor at 20 µM | P34949 | 0.34% of 190,000 active | AID 1216 | coupled PMI enzyme assay, resazurin fluorescence, 20 min; hits give high values; 1 = untreated enzyme, 0 = substrate-free blank;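 active = activation factor of 2 or more at 20 µM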
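Technique: Diaphorase-driven resazurin-to-resorufin fluorescence, excitation 544, emission 590 nm | Assay system: Human PMI in coupled enzyme assay | Times: Enzyme reaction with compound 20 min at room temperature | Medium: HEPES-buffered pH 7.4 with magnesium and detergent | Reagent: Mannose-6-phosphate 1.0 mM (near-saturating) plus 0.22 mM NADP+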
Diaphorase act: diaphorase activation or chemical reduction counter-screen; 0.005% of 190,000 active; AID 1229; activation factor at 20 µM; Diaphorase/resazurin coupled assay, resorufin fluorescence, 16 min; hits give high values; 1 = vehicle wells, 0 = NADH-free wells;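 active = diaphorase activity raised at least twofold by the compound at 20 µM; inactive = activation factor below 2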
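System – purified diaphorase enzyme from Clostridium kluyveri · Input – enzyme 0.07 U/mL final · Also added – final NADH 0.114 mM, resazurin 0.1 mM · Measured by – fluorescence of resorufin, 544 nm excitation, 590 nm emission · Timing – 16 min enzyme reaction, ambient temperature · Measure – resorufin increase flagging diaphorase activators or reducers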
WT yeast gro inh: growth inhibition of WT yeast, mitochondrial fusion screen; mitochondrial fusion phenotypic screen, WT strain; inhibition, % at 10 µM; 2.1% of 190,000 active; AID 1362; in the data active = inhibition above about 58%; tested in S. cerevisiae
Lmaj promast: Leishmania major promastigote growth inhibition | inhibition, % at 10 µM | Leishmania major promastigotes, resazurin fluorescence viability | AID 1063 | 9% of 200,000 active; in the data active = inhibition above about 50%;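 also: promastigotes grown with compound for 44 hours at 28 °C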
Starred values were filed as active, the others as inactive; . = no result shown. Most compounds without a hit are left out; they make up all but 10% or so of the library.

SMILES | PMI activator | PMI act satM6P | Diaphorase act | WT yeast gro inh | Lmaj promast
CC1CCN(S(=O)(=O)c2ccc(S(=O)(=O)N3CCCN(Cc4ccccc4)C3)cc2)CC1 | . | . | . | . | 86*
Fc1ccccc1CNC(=S)Nc1cccc(C(F)(F)F)c1 | 0.9 | 0.9 | 0.8 | 35 | 19
O=C1c2ccccc2C(=O)N1CCN1CCCCC1 | 1 | 1 | 1.1 | 66* | -15
O=C(CSc1n[nH]c(-c2ccccc2Br)n1)NCCN1C(=O)CSC1=O | 0.9 | 1.1 | 0.8 | 8 | -5
COC(=O)Nc1ccc(S(=O)(=O)N2c3ccccc3CCC2C)cc1 (stereo not given) | 0.9 | 0.9 | 0.7 | 28 | 100*
O=C(CN(c1ccc(F)cc1)S(=O)(=O)c1ccc2c(c1)OCCO2)Nc1cccnc1 | 0.8 | 0.9 | 0.9 | -7 | 2
O=C(NN1C(=O)c2ccccc2NC1c1ccc([N+](=O)[O-])o1)c1ccc([N+](=O)[O-])cc1 (stereo not given) | 1 | 1 | 0.8 | -1 | 95*
COc1ccc(C(=O)Nc2cc(C(F)(F)F)ccc2Cl)cc1OC | 0.9 | 0.9 | 0.8 | 1 | -2
O=C(Nc1ccc([N+](=O)[O-])cc1)c1cn(-c2ccccc2)nc1-c1cc2ccccc2o1 | 0.9 | 1.1 | 1 | -3 | 56*
CC(C)CN1CCN(Cc2nc3ccccc3s2)CC1CCO (stereo not given) | 0.9 | 0.9 | 0.9 | -3 | 6
O=C(/C=C/Sc1ccccc1)c1ccc(Cl)cc1 | 1.1 | 1.1 | 1 | 10 | 92*
O=C(N=Nc1c(O)n(Cc2ccccc2)c2ccccc12)c1cc2ccccc2cc1O | 1 | 1.2 | 1.1 | 70* | 9
COc1cc(NC(=S)N2CCN(Cc3ccccc3)CC2)cc(OC)c1 | 0.8 | 0.9 | 0.9 | 6 | 1
CC(C)CCN1CCN(CC(c2ccccc2)c2ccccc2)CC1CCO (stereo not given) | 1 | 1 | 1 | -7 | 91*
C=CCOc1ccccc1CNCc1ccc(F)cc1 | 1 | 1.1 | 1 | 1 | 57*
Cc1cccc(-c2noc(CN(C(=O)/C=C/c3ccccc3Cl)C(C)C)n2)c1 | 0.9 | 0.9 | 0.9 | 47 | -3
CCOc1ccccc1C(=O)Nc1ccccc1O | 1 | 0.9 | 0.9 | 51 | 71*
Cc1ccc(C2C(C=Nc3c(C)n(C)n(-c4ccccc4)c3=O)=C(c3ccccc3)Oc3ccccc32)cc1 (stereo not given) | 1 | 0.9 | 0.8 | 40 | 56*
Cc1ccc(C(=O)Nc2ncc3c(n2)CC(c2ccco2)CC3=O)cc1 (stereo not given) | 1.1 | 0.8 | 0.9 | 9 | -4
COCc1cc(=O)n2[nH]c(-c3cccc(Br)c3)cc2n1 | 0.8 | 0.8 | 0.8 | 24 | 100*
CNC(=S)NNS(=O)(=O)c1ccc(OC)cc1OC | 1 | 1.1 | 1 | -1 | -4
CCOC(=O)c1c(C)[nH]c(C(=O)CSc2nccc(C)n2)c1C | 1.1 | 1.1 | 0.9 | 17 | 75*
COc1ccc(Cl)cc1NC(=O)Cn1c(NCCO)nc2ccccc21 | 1.1 | 1 | 1 | -9 | 0
CCN(CCCNC(=O)COc1cc(=O)n(C)c2ccccc12)c1ccccc1 | 1 | 1 | 1 | -10 | 65*
Cn1c(SCC(=O)N/N=C/c2ccc([N+](=O)[O-])s2)nnc1-c1ccccc1 | 1.1 | 1 | 0.8 | 81 | 100*
SMILES | PMI activator | PMI act satM6P | Diaphorase act | WT yeast gro inh | Lmaj promast
CCOC(=O)c1c(NC(=O)CSc2nnc(-c3c[nH]c4ccccc34)n2C)sc2c1CCCC2 | 0.9 | 0.9 | 0.8 | 15 | 51*
O=C(c1sc2ccccc2c1Cl)N(Cc1ccco1)C1CCS(=O)(=O)C1 (stereo not given) | 1.1 | 1 | 0.8 | 0 | 96*
O=C(Nc1nnc(CSCc2ccccc2F)s1)c1cccc([N+](=O)[O-])c1 | 0.7 | 0.9 | 0.7 | 19 | 95*
O=C(COC(=O)c1cccc(NC(=O)c2ccco2)c1)c1ccc(Br)cc1 | 0.9 | 0.9 | 0.8 | 32 | 99*
Cc1ccc(SC2CC(=O)N(c3ccc4c(c3)OCCO4)C2=O)cc1 (stereo not given) | 1 | 1 | 0.9 | 9 | -1
O=C(CCNc1n[nH]c(=O)[nH]c1=O)N/N=C\c1cccc(OCc2ccccc2)c1 | 0.9 | 0.9 | 0.8 | -15 | 10
COC(C(=O)NC(C(C)C)C(C)C)c1ccccc1 (stereo not given) | 0.9 | 0.9 | 0.8 | -8 | 14
N=C1c2ccccc2CN1NC(=O)CC12CC3CC(CC(C3)C1)C2 | 1.1 | 1.1 | 1.1 | 4 | 8
O=C(N/N=C/c1ccc[nH]1)c1sc2ccccc2c1Cl | 1.4 | 1.4 | 0.9 | 14 | 99*
Cc1ccccc1NC(=S)NCCc1ccccc1 | 1 | 1.1 | 1 | 31 | 0
CCn1c2ccccc2c2cc(NC(=O)CSc3nnc(-c4ccc(OC)c(OC)c4)n3N)ccc21 | 1 | 1 | 0.9 | -1 | 95*
CCOC(=O)Cc1c(C)nc2c(-c3cccc(Br)c3)cnn2c1C | 0.9 | 0.8 | 0.9 | -9 | -8
CCc1c(-c2n[nH]c(=S)n2Cc2ccccc2)csc1C | 0.8 | 0.8 | 0.8 | 16 | -7
Nc1n[nH]c(N)c1N=Nc1ccc(Cl)cc1Cl | 0.8 | 0.8 | 0.9 | 18 | 5
CCOC(=O)N1CCC(NC(=O)C2CCCN(Cc3nc(-c4cccc(Cl)c4)oc3C)C2)CC1 (stereo not given) | 1 | 0.9 | 0.9 | 4 | 10
COc1cc(/C=C(/NC(=O)c2ccccc2)C(=O)Nc2ccc(O)cc2)c([N+](=O)[O-])cc1OC | 0.8 | 0.9 | 0.8 | 8 | -5
CCCCSCc1nc2ccccn2c1Br | 1.4 | 1.8 | 0.8 | 8 | 15
CCn1c(COc2ccc(Cl)cc2)nnc1SCc1ccc(C#N)cc1 | 1 | 1 | 0.7 | 39 | 51*
COC(=O)c1ccc(C(=O)OC)c(NC(=O)CN(c2ccccc2)S(=O)(=O)N(C)C)c1 | 0.9 | 0.9 | 0.8 | 4 | 8
Cc1ccccc1OCCCN1CCCC1 | 1 | 1.1 | 1 | 12 | 41
O=C(Nc1cccc(Cl)c1)c1ccc(NCCCN2CCOCC2)c([N+](=O)[O-])c1 | 1 | 1 | 0.9 | -7 | 99*
O=C(/C=C/c1cccc(Cl)c1)Nc1ccncc1 | 1 | 0.9 | 0.9 | 6 | 61*
c1ccc2c(N3CCCC3)nc(-c3ccncc3)nc2c1 | 1 | 1 | 1 | 14 | 30
CCN1/C(=C/C(=O)c2ccco2)Sc2ccccc21 | 1.1 | 1 | 1.1 | 2 | 19
Cc1ccccc1Nc1nnc(SCC(=O)NC(=O)Nc2ccc3c(c2)OCCO3)s1 | 0.8 | 1 | 1 | -5 | 60*

From PubChem BioAssay
